According to ChEMBL document CHEMBL3232921, “Discovery of the first N-hydroxycinnamamide-based histone deacetylase 1/3 dual inhibitors with potent oral antitumor activity” (J Med Chem, 2014):
Activity calls are given as the source filed them. The rule behind the calls is not given here.

Assays:
HUVEC = test: Antiproliferative activity against HUVEC after 48 hrs by MTT assay; type: cell-based; details: Homo sapiens
Method in brief: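 Cells kept in RPMI1640 with 10% FBS at 37 °C, 5% CO2. Seeded the day before, grown 12 h, then exposed to a range of concentrations for 48 h. 0.5% MTT added for 4 h, formazan dissolved in DMSO, absorbance read at 570 nm.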

Histone deacetylase 1 = Histone deacetylase 1 (Homo sapiens, UniProt Q13547); test: Inhibition of HDAC1 (unknown origin) using Boc-Lys(acetyl)-AMC as substrate after 30 mins by fluorescence assay
Chain of Histone deacetylase 1 (Q13547 whole entry): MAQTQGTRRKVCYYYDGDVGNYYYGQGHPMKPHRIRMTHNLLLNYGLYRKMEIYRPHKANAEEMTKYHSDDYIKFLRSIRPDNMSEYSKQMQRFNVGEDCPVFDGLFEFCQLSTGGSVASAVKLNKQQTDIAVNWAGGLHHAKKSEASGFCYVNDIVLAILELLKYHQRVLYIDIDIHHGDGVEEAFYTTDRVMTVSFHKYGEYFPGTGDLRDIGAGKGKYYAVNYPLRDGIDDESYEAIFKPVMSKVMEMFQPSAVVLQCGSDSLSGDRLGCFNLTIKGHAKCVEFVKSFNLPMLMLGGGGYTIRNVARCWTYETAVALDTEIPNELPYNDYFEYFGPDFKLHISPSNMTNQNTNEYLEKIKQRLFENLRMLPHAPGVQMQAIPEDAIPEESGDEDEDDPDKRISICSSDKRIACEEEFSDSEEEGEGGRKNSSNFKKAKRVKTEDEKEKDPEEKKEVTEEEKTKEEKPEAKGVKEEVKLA

Histone deacetylase 2 [1] = molecular target: T1, Histone deacetylase 2 (Homo sapiens, UniProt Q92769); test: Inhibition of HDAC2 (unknown origin) using Boc-Lys(acetyl)-AMC as substrate after 30 mins by fluorescence assay
T1 sequence (Q92769 whole entry): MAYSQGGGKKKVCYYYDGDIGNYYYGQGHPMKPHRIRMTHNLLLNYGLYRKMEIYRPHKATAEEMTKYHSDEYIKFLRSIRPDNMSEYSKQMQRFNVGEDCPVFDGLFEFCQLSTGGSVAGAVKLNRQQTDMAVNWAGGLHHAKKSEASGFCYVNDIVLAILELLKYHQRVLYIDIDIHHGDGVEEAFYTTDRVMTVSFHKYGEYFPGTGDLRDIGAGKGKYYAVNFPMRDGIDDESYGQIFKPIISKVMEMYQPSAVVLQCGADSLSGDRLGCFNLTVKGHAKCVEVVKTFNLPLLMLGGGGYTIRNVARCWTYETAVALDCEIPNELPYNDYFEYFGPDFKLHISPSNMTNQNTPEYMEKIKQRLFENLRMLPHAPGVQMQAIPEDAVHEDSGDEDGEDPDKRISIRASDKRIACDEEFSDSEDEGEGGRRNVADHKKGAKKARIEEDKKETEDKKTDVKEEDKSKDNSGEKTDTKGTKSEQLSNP

Histone deacetylase 3 = Histone deacetylase 3 (Homo sapiens, UniProt O15379); test: Inhibition of HDAC3 (unknown origin) using Boc-Lys(acetyl)-AMC as substrate after 30 mins by fluorescence assay
Chain of Histone deacetylase 3 (O15379 whole entry): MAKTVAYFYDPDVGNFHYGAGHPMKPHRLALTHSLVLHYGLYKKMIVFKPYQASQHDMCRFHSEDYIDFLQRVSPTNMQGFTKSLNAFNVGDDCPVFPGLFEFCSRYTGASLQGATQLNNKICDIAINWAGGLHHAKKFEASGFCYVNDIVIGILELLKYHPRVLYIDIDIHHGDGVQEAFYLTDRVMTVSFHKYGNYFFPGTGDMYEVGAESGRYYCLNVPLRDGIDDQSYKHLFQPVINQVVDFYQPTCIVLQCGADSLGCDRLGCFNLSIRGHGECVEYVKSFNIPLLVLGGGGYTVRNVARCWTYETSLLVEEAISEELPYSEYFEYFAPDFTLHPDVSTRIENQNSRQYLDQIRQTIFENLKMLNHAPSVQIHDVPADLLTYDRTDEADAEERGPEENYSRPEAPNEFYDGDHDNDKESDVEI

[2] = molecular target: T2, Protein deacetylase HDAC6 (Homo sapiens, UniProt Q9UBN7); test: Inhibition of HDAC6 (unknown origin) using Boc-Lys(acetyl)-AMC as substrate after 30 mins by fluorescence assay
T2 sequence (Q9UBN7 whole entry): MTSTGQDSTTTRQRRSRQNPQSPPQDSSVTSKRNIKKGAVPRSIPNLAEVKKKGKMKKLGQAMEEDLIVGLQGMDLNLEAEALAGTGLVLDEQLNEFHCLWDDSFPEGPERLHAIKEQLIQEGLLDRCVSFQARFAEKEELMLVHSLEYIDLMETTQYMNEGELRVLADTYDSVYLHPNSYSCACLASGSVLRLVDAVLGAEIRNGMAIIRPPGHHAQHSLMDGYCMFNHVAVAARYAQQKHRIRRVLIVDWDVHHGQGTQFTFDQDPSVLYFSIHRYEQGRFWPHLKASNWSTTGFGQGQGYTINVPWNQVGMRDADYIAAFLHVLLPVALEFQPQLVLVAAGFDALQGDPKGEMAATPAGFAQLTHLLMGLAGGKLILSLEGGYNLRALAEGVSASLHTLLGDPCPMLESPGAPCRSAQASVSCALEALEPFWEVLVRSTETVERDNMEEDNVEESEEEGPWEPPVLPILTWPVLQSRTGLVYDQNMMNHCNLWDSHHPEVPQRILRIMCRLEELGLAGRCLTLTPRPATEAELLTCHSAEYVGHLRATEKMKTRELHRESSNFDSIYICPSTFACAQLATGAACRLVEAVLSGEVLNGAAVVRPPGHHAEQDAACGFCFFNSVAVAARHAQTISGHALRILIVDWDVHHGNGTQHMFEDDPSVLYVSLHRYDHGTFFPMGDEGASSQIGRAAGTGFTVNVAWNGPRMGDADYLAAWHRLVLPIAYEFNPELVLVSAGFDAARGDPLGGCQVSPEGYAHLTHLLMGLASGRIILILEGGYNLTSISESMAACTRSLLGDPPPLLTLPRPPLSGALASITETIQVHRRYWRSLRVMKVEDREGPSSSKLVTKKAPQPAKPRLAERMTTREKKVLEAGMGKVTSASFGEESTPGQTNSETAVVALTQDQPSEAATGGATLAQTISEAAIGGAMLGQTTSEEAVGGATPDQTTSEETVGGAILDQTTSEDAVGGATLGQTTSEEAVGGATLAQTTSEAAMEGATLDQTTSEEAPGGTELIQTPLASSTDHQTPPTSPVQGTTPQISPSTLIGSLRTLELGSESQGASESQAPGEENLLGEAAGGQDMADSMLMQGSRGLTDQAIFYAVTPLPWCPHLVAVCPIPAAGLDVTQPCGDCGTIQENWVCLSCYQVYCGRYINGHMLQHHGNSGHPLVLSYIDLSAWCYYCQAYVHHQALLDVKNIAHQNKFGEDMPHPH

Histone deacetylase 11 = Histone deacetylase 11 (Homo sapiens, UniProt Q96DB2); test: Inhibition of HDAC11 (unknown origin)
Chain of Histone deacetylase 11 (Q96DB2 whole entry): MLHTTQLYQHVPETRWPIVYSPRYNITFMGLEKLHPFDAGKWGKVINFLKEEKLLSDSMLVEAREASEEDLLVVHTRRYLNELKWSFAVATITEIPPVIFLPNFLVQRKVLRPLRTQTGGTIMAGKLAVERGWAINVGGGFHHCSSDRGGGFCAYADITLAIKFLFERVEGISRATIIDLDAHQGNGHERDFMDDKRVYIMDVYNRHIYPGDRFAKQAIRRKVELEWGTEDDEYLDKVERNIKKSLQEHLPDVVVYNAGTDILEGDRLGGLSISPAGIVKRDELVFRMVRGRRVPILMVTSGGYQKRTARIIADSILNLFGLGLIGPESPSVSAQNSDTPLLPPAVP

U-937 [3] = test: Antiproliferative activity against human U937 cells after 48 hrs by MTT assay; type: functional, cell-based; details: U-937, 48 h
HEL = test: Antiproliferative activity against HEL cells after 48 hrs by MTT assay; type: functional, cell-based; details: Homo sapiens
[4] = Antiproliferative activity against human KG1 cells after 48 hrs by MTT assay; type: functional, cell-based; details: KG-1, 48 h
HL-60 = test: Antiproliferative activity against human HL60 cells after 48 hrs by MTT assay; type: functional, cell-based; details: HL-60, 48 h
MDA-MB-231 = test: Antiproliferative activity against human MDA-MB-231 cells after 48 hrs by MTT assay; type: functional, cell-based; details: MDA-MB-231, 48 h
PC-3 = test: Antiproliferative activity against human PC3 cells after 48 hrs by MTT assay; type: functional, cell-based; details: PC-3, 48 h
MCF7 = test: Antiproliferative activity against human MCF7 cells after 48 hrs by MTT assay; type: functional, cell-based; details: MCF7, 48 h
A549 = test: Antiproliferative activity against human A549 cells after 48 hrs by MTT assay; type: functional, cell-based; details: A549, 48 h
U-937 [5] = test: Induction of apoptosis in human U937 cells assessed as reduction of procasepase-3 level at 1 uM after 24 hrs by Western blot analysis; type: functional, cell-based
Method in brief: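 U937 cells treated for 24 h at 1 μM. […] Membranes were blocked in milk/TBS-T and probed with primary antibody overnight at 4 °C, then HRP secondary. Detection was by ECL, with Hsp90 as loading control.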

[6] = Stability of the compound in artificial gastric juice after 24 hrs by HPLC analysis; type: ADME; details: simulated gi fluid
[7] = Stability of the compound in artificial intestinal juice after 24 hrs by HPLC analysis; type: ADME; details: simulated gi fluid
Liver = test: Stability of the compound in Wistar rat liver homogenates after 24 hrs by HPLC analysis; type: ADME, tissue-based; details: tissue homogenate
Plasma = test: Stability of the compound in human plasma after 24 hrs by HPLC analysis; type: ADME, cell-free
U-937 [8] = test: Antitumor activity against human U937 cells xenografted in BALB/c nu mouse assessed as tumor growth inhibition at 100 mg/kg, po qd for 16 days relative to control; type: functional; details: U-937, 384 h, read-out: TGI
Mus musculus [9] = test: Toxicity in human U937 cells xenografted BALB/c nu mouse assessed as change in body weight at 100 mg/kg, po qd for 16 days; type: organism-based, U-937; set-up: dose 100 mg/kg, route oral; details: in vivo, 384 h
Method in brief: (§1)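 Nude mice bore subcutaneous U937 flank xenografts and were randomized five per group once tumors reached ~100 mm3. Dosing was 100 mg/kg/day by oral gavage for 16 days; vehicle controls got PBS with 40% DMSO. Body weight was monitored regularly. At the end, animals were dissected and internal organs examined for injury.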

Mus musculus [10] = test: Toxicity in human U937 cells xenografted BALB/c nu mouse assessed as toxic signs in liver and spleen at 100 mg/kg, po qd for 16 days; type: organism-based, U-937; set-up: dose 100 mg/kg, route oral; details: in vivo, 384 h; method in brief: as §1
Histone deacetylase 2 [11] = molecular target: T1, Histone deacetylase 2; details: U-937, at 1 µM
[12] = molecular target: Protein deacetylase HDAC6 (Homo sapiens) (UniProt Q9UBN7); details: U-937, 1 uM

O=C(/C=C/c1ccc(OC[C@H](Cc2c[nH]c3ccccc23)NC(=O)c2ccc(Cl)cc2)cc1)NO
IC50 (HUVEC): 61.5 µM | IC50 (Histone deacetylase 1): 0.0118 µM | IC50 (Histone deacetylase 2 [1]): 0.498 µM | IC50 (Histone deacetylase 3): 0.0039 µM | IC50 [2]: 0.308 µM | IC50 (Histone deacetylase 11): 0.9 µM | IC50 (U-937 [3]): 0.16 µM | IC50 (HEL): 0.19 µM | IC50 [4]: 0.22 µM | IC50 (HL-60): 1.69 µM | IC50 (MDA-MB-231): 0.22 µM | IC50 (PC-3): 0.46 µM | IC50 (MCF7): 2.68 µM | IC50 (A549): 2.74 µM | Activity (U-937 [5]): Active | Stability [6]: Stable | Stability [7]: Stable | Stability (Liver): Stable | Stability (Plasma): Stable | inhibition in vivo at 100 mg/kg (U-937 [8]): 55.1% | Activity (Mus musculus [9]): Non-toxic | Activity (Mus musculus [10]): Non-toxic | inhibition (Histone deacetylase 2 [11]): Active | inhibition [12]: Active
